Reference: ChEMBL document CHEMBL3875163, “Novel urea and bis-urea primaquine derivatives with hydroxyphenyl or halogenphenyl substituents: Synthesis and biological evaluation” (Eur J Med Chem, 2016)
Converted amounts (≈) assume the structure as drawn.

Assays:
Pseudomonas aeruginosa [1] = assay: Antibacterial activity against multi-drug resistant Pseudomonas aeruginosa MFBF after 18 hrs by serial microdilution broth assay; format: functional
In short: (§1)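 EUCAST-based broth microdilution in Mueller-Hinton broth. Glycerol stock cultures grown in trypticase soy broth 18 h at 37 °C; inoculum in PBS pH 7.4 at 0.5 McFarland, diluted 1:10 in broth. Compounds from DMSO stocks, 1000 to 0.78125 µg/ml; 18 h aerobic, 35 °C, dark. TTC 0.5 mg/ml added, 3 h, then HCl/isopropanol, A490. MIC = lowest concentration giving 50% inhibition vs untreated; duplicates, averaged.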

[2] = Hemolytic activity against human RBC at 100 ug/ml after 1 hr relative to control; format: ADME, cell-based, Erythrocyte; conditions: red blood cells (RBC), read-out: Activity
Bacillus spizizenii = assay: Antibacterial activity against Bacillus subtilis ATCC 6633 after 18 hrs by serial microdilution broth assay; format: functional; conditions: ATCC 6633, 18 h
In short: (§2)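 Broth microdilution MIC per EUCAST for aerobic bacteria in Mueller-Hinton broth, serial dilution 1000 to 0.78125 µg/ml from 10 mg/ml DMSO stocks. Inoculum from trypticase soy broth cultures (18 h, 37 °C), set to 0.5 McFarland in PBS pH 7.4, diluted 1:10. 18 h aerobic incubation at 35 °C in dark, then TTC 0.5 mg/ml for 3 h, HCl-isopropanol, A490. MIC = lowest concentration giving 50% inhibition versus untreated; duplicates.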

[3] = Growth inhibition of mouse L1210 cells after 72 hrs by MTT assay; format: functional, cell-based; conditions: L1210, 72 h
Staphylococcus aureus [4] = assay: Antibacterial activity against methicillin sensitive Staphylococcus aureus ATCC 25923 after 18 hrs by serial microdilution broth assay; format: functional; conditions: ATCC 25923, 18 h; in short: as §1
Pseudomonas aeruginosa [5] = assay: Antibacterial activity against Pseudomonas aeruginosa ATCC 9027 after 18 hrs by serial microdilution broth assay; format: functional; conditions: ATCC 9027, 18 h; in short: as §1
Enterococcus faecalis [6] = assay: Antibacterial activity against vancomycin susceptible Enterococcus faecalis ATCC 29212 after 18 hrs by serial microdilution broth assay; format: functional; conditions: ATCC 29212, 18 h; in short: as §2
[7] = Antioxidant activity assessed as DPPH radical scavenging activity at 100 uM after 60 mins relative to control; format: functional
In short: (§3)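 Compound in DMSO added to DPPH in absolute ethanol, 0.1 mM final; absorbance at 517 nm after 20 and 60 min at room temperature. At least triplicate.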

[8] = Growth inhibition of human MCF7 cells after 72 hrs by MTT assay; format: functional, cell-based; conditions: MCF7, 72 h
In short: (§4)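 Modified NCI DTP protocol: cells in DMEM with 10% FBS, 2 mM glutamine, antibiotics, 37 °C, 5% CO2; seeded 1 × 10^4 to 3 × 10^4 cells/ml on day 0, exposed to five 10-fold dilutions (10^-8 to 10^-4 M) for 72 h; solvent control. MTT read-out; quadruplicate points in three experiments; IC50 by linear regression of growth percentages bracketing 50%.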

Enterococcus faecalis [9] = assay: Antibacterial activity against vancomycin resistant Enterococcus faecalis MFBF 11419 after 18 hrs by serial microdilution broth assay; format: functional; conditions: MFBF 11419, 18 h; in short: as §1
[10] = Antioxidant activity assessed as DPPH radical scavenging activity at 100 uM after 20 mins relative to control; format: functional; in short: as §3
[11] = Growth inhibition of human HeLa cells after 72 hrs by MTT assay; format: functional, cell-based
Bacillus pumilus = assay: Antibacterial activity against Bacillus pumilus NCTC 8241 after 18 hrs by serial microdilution broth assay; format: functional; conditions: NCTC 8241, 18 h; in short: as §2
Staphylococcus aureus [12] = assay: Antibacterial activity against Staphylococcus aureus ATCC 6538 after 18 hrs by serial microdilution broth assay; format: functional; conditions: ATCC 6538, 18 h; in short: as §2
Glycine max = assay: Inhibition of soybean LOX assessed as reduction in conversion of sodium linoleate to 13-hydroperoxylinoleic acid at 1 x 10^-4 M relative to control
In short: (§5)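 Soybean lipoxygenase incubated at room temperature with sodium linoleate (0.1 mM) and test compound (DMSO stocks); formation of 13-hydroperoxylinoleic acid read at 234 nm. Single-point screening at 1 × 10^-4 M; IC50 from several concentrations. At least triplicate.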

[13] = Growth inhibition of human Molt4/C8 cells after 72 hrs by MTT assay; format: functional, cell-based; conditions: MOLT-4, 72 h
Pseudomonas aeruginosa [14] = assay: Antibacterial activity against Pseudomonas aeruginosa ATCC 27853 after 18 hrs by serial microdilution broth assay; format: functional; conditions: ATCC 27853, 18 h; in short: as §2
[15] = Growth inhibition of human NCI-H460 cells after 72 hrs by MTT assay; format: functional, cell-based; conditions: NCI-H460, 72 h; in short: as §4
[16] = Growth inhibition of human MIAPaCa2 cells after 72 hrs by MTT assay; format: functional, cell-based; conditions: MIA PaCa-2, 72 h
Candida albicans = assay: Antifungal activity against Candida albicans ATCC 90028 after 18 hrs by serial microdilution broth assay; format: functional; conditions: ATCC 90028, 18 h
In short: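 Yeast microdilution in RPMI 1640 with glutamine plus 2% glucose, 1000 to 0.78125 µg/ml from 10 mg/ml DMSO stocks. Growth read with XTT (10 mg/ml) mixed 7:1 with menadione (1 mg/ml in acetone), absorbance at 540 nm. MIC taken as lowest concentration giving 50% growth inhibition versus untreated cells; tests in duplicate.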

Staphylococcus aureus [17] = assay: Antibacterial activity against methicillin resistant Staphylococcus aureus MFBF 10679 after 18 hrs by serial microdilution broth assay; format: functional; conditions: MFBF 10679, 18 h; in short: as §1
[18] = Growth inhibition of human SW620 cells after 72 hrs by MTT assay; format: functional, cell-based; conditions: SW-620, 72 h; in short: as §4
[19] = Antioxidant activity assessed as inhibition of AAPH-induced linoleic acid lipid peroxidation at 1 x 10^-4 M by UV-absorbance method relative to control; format: functional
In short: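 Linoleic acid peroxidation: 16 mM sodium linoleate dispersion in 0.05 M phosphate buffer pH 7.4 at 37 °C under air, initiated by AAPH (40 mM solution); compound at 1 × 10^-4 M; oxidation followed at 234 nm. At least triplicate.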

Staphylococcus aureus [20] = assay: Antibacterial activity against methicillin sensitive Staphylococcus aureus ATCC 25213 after 18 hrs by serial microdilution broth assay; format: functional; conditions: ATCC 25213, 18 h; in short: as §2
[21] = Cytotoxicity against HEK cells assessed as reduction in cell viability at 12.5 to 200 ug/ml after 24 hrs by MTT assay; format: toxicity, cell-based; conditions: human, hek293, 24 h
In short: (§6)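 HEK 293 cells, 5 × 10^3 per well, treated next day for 24 h with compound (range within 200 to 1.5625 µg/ml). MTT 0.5 mg/ml in DMEM/10% FBS, 4 h at 37 °C, 5% CO2; formazan in DMSO, A570. Viability as percent of untreated control; triplicates, three independent experiments.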

Bacillus cereus = assay: Antibacterial activity against Bacillus cereus ATCC 11778 after 18 hrs by serial microdilution broth assay; format: functional; conditions: ATCC 11778, 18 h; in short: as §2
Escherichia coli = assay: Antibacterial activity against Escherichia coli ATCC 10535 after 18 hrs by serial microdilution broth assay; format: functional; conditions: ATCC 10535, 18 h; in short: as §2
[22] = Growth inhibition of human CEM cells after 72 hrs by MTT assay; format: functional, cell-based; conditions: CCRF-CEM
Staphylococcus aureus [23] = assay: Antibacterial activity against methicillin resistant Staphylococcus aureus MFBF 10682 after 18 hrs by serial microdilution broth assay; format: functional; conditions: MFBF 10682, 18 h; in short: as §1
[24] = Cytotoxicity against HEK cells assessed as reduction in cell viability at 6.25 to 100 ug/ml after 24 hrs by MTT assay; format: toxicity, cell-based; conditions: human, hek293, 24 h; in short: as §6
[25] = Growth inhibition of human MCF7 cells by alamar blue assay; format: functional
[26] = Inhibition of soybean LOX assessed as reduction in conversion of sodium linoleate to 13-hydroperoxylinoleic acid; parameters: species or system Glycine max; in short: as §5

Row | SMILES | MIC50 (Pseudomonas aeruginosa [1]) [µg/mL] | hemolysis at 1 h, 100 ug/ml [2] [%] | MIC50 (Bacillus spizizenii) [µg/mL] | IC50 [3] [µM] | MIC50 (Staphylococcus aureus [4]) [µg/mL] | MIC50 (Pseudomonas aeruginosa [5]) [µg/mL] | MIC50 (Enterococcus faecalis [6]) [µg/mL] | Activity [7] [%] | IC50 [8] [µM] | MIC50 (Enterococcus faecalis [9]) [µg/mL] | Activity [10] [%] | IC50 [11] [µM] | MIC50 (Bacillus pumilus) [µg/mL] | inhibition (Glycine max) [%] | IC50 [13] [µM] | IC50 [15] [µM] | IC50 [16] [µM] | IC50 [18] [µM] | inhibition [19] [%] | IC50 [22] [µM] | further results
1 | COc1cc(NC(C)CCCNC(=O)Nc2ccc(C(F)(F)F)cc2)c2ncccc2c1 (configuration not stated) | 150 (≈ 336 µM) | 7.85 | > 100 | 7.4 | 35 (≈ 78.4 µM) | 100 (≈ 224 µM) | > 100 | 36.4 | 1.9 | > 100 | 38.9 | 8.3 | > 100 | 22.4 | 20 | 24 | 8.4 | 22 | 67 | 14 | MIC50 (Staphylococcus aureus [12]): 25 µg/mL (≈ 56 µM); MIC50 (Pseudomonas aeruginosa [14]): 25 µg/mL (≈ 56 µM); MIC50 (Candida albicans): > 100 µg/mL; MIC50 (Staphylococcus aureus [17]): > 100 µg/mL; MIC50 (Staphylococcus aureus [20]): 50 µg/mL (≈ 112 µM); Activity [21]: Non-Toxic; MIC50 (Bacillus cereus): > 100 µg/mL; MIC50 (Escherichia coli): > 100 µg/mL; MIC50 (Staphylococcus aureus [23]): > 100 µg/mL
2 | COc1cc(NC(C)CCCNC(=O)Nc2cccc(O)c2)c2ncccc2c1 (configuration not stated) | 100 (≈ 254 µM) | < 1 | 50 (≈ 127 µM) | 25 | 50 (≈ 127 µM) | 100 (≈ 254 µM) | > 100 | 52.3 | 11 | > 100 | 48.6 | 48 | 12.5 (≈ 31.7 µM) | 50.8 | 24 | 25 | 46 | 27 | 66.9 | 32 | Activity [24]: Non-Toxic; MIC50 (Staphylococcus aureus [12]): 20 µg/mL (≈ 50.7 µM); MIC50 (Pseudomonas aeruginosa [14]): 50 µg/mL (≈ 127 µM); MIC50 (Candida albicans): > 100 µg/mL; MIC50 (Staphylococcus aureus [17]): 100 µg/mL (≈ 254 µM); MIC50 (Staphylococcus aureus [20]): 50 µg/mL (≈ 127 µM); MIC50 (Bacillus cereus): 50 µg/mL (≈ 127 µM); MIC50 (Escherichia coli): 100 µg/mL (≈ 254 µM); MIC50 (Staphylococcus aureus [23]): 50 µg/mL (≈ 127 µM)
3 | COc1cccc2c1C(=O)c1c(O)c3c(c(O)c1C2=O)C[C@@](O)(C(=O)CO)C[C@@H]3O[C@H]1C[C@H](N)[C@H](O)[C@H](C)O1 [DOXORUBICIN] |  |  |  |  |  |  |  |  |  |  |  |  |  |  |  |  |  |  |  |  | IC95 [25]: 1 µM
4 | COc1cc(NC(C)CCCNC(=O)NNC(=O)Nc2cccc(F)c2)c2ncccc2c1 (configuration not stated) |  |  |  | 108 |  |  |  | 100 | 0.15 |  | 75.7 | > 250 |  | 67.4 | ≥ 250 | 50 | 69 | 9.5 | 58.2 | 98 | IC50 [26]: 40 µM
